# Source: ChEMBL document CHEMBL1133087, “Radioiodinated N-(2-diethylaminoethyl)benzamide derivatives with high melanoma uptake: structure-affinity relationships, metabolic fate, and intracellular localization” (J Med Chem, 2000)
# Tests used:
# Mus musculus [1] = assay: Biodistribution was studied by injecting intravenously into C57B1/6 mice bearing subcutaneously transplanted B16 lung after 6 hr.; format: ADME, organism-based; details: in vivo, iv
# Mus musculus [2] = assay: Biodistribution was studied by injecting intravenously into C57B1/6 mice bearing subcutaneously transplanted B16 kidney after 6 hr.; format: ADME, organism-based; details: in vivo, iv
# Mus musculus [3] = assay: Biodistribution was studied by injecting intravenously into C57B1/6 mice bearing subcutaneously transplanted B16 melanoma after 1 hr.; format: ADME, organism-based; details: in vivo, iv
# Mus musculus [4] = assay: Biodistribution was studied by injecting intravenously into C57B1/6 mice bearing subcutaneously transplanted B16 brain after 6 hr.; format: ADME, organism-based; details: in vivo, iv
# Mus musculus [5] = assay: Biodistribution was studied by injecting intravenously into C57B1/6 mice bearing subcutaneously transplanted B16 […] after 6 hr.; format: ADME, organism-based; details: in vivo, iv
# Mus musculus [6] = assay: Biodistribution was studied by injecting intravenously into C57B1/6 mice bearing subcutaneously transplanted B16 kidney after 1 hr.; format: ADME, organism-based; details: in vivo, iv
# Mus musculus [7] = assay: Biodistribution was studied by injecting intravenously into C57B1/6 mice bearing subcutaneously transplanted B16 muscle after 6 hr.; format: ADME, organism-based, Muscle tissue; details: in vivo, iv
# Mus musculus [8] = assay: Biodistribution was studied by injecting intravenously into C57B1/6 mice bearing subcutaneously transplanted B16 blood after 6 hr.; format: ADME, organism-based; details: in vivo, iv
# Mus musculus [9] = assay: Biodistribution was studied by injecting intravenously into C57B1/6 mice bearing subcutaneously transplanted B16 heart after 6 hr.; format: ADME, organism-based; details: in vivo, iv
# Mus musculus [10] = assay: Biodistribution was studied by injecting intravenously into C57B1/6 mice bearing subcutaneously transplanted B16 melanoma after 6 hr.; format: ADME, organism-based; details: in vivo, iv
# Mus musculus [11] = assay: Biodistribution was studied by injecting intravenously into C57B1/6 mice bearing subcutaneously transplanted B16 liver after 6 hr.; format: ADME, organism-based; details: in vivo, iv
# Mus musculus [12] = assay: Biodistribution was studied by injecting intravenously into C57B1/6 mice bearing subcutaneously transplanted B16 liver after 1 hr.; format: ADME, organism-based; details: in vivo, iv
# Mus musculus [13] = assay: Biodistribution was studied by injecting intravenously into C57B1/6 mice bearing subcutaneously transplanted B16 spleen after 1 hr.; format: ADME, organism-based; details: in vivo, iv
# Mus musculus [14] = assay: Biodistribution was studied by injecting intravenously into C57B1/6 mice bearing subcutaneously transplanted B16 blood after 1 hr.; format: ADME, organism-based; details: in vivo, iv
# Mus musculus [15] = assay: Biodistribution was studied by injecting intravenously into C57B1/6 mice bearing subcutaneously transplanted B16 brain after 1 hr.; format: ADME, organism-based; details: in vivo, iv
# Mus musculus [16] = assay: Biodistribution was studied by injecting intravenously into C57B1/6 mice bearing subcutaneously transplanted B16 lung after 1 hr.; format: ADME, organism-based; details: in vivo, iv
# [17] = The lipophilicity was measured in an octanol/water system at pH 7.4.; format: physicochemical
# In short: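 HPLC-purified no-carrier-added radioiodinated benzamide was added to 0.067 M phosphate buffer at pH 7.4 with an equal volume of 1-octanol. The mixture was vortexed to equilibrium, centrifuged and the phases separated. Each phase was γ-counted, with log P = log(cpm octanol/cpm buffer).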
# Mus musculus [18] = assay: Biodistribution was studied by injecting intravenously into C57B1/6 mice bearing subcutaneously transplanted B16 muscle after 1 hr.; format: ADME, organism-based, Muscle tissue; details: in vivo, iv
# Mus musculus [19] = assay: Biodistribution was studied by injecting intravenously into C57B1/6 mice bearing subcutaneously transplanted B16 heart after 1 hr.; format: ADME, organism-based; details: in vivo, iv
# B16 [20] = assay: Binding of radioiodinated compound in B16 cells as a function of specific activity for melanoma at 1 hr after injecting at 1.5(umol/mouse).; format: functional
# In short: (§1)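 C57Bl/6 mice carried subcutaneous B16 melanoma. Melanoma and blood radioactivity were measured by γ-counting at 1 or 6 h and expressed as % ID/g (mean, n = 3).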
# B16 [21] = assay: Binding of radioiodinated compound in B16 cells as a function of specific activity for blood at 1 hr after injecting at 1.5(umol/mouse).; format: functional; in short: as §1
# B16 [22] = assay: Binding of radioiodinated compound in B16 cells as a function of specific activity for melanoma at 1 hr after injecting at 1.5*10e-3 (uMol/mouse).; format: functional; in short: as §1
# B16 [23] = assay: Binding of radioiodinated compound in B16 cells as a function of specific activity for blood at 6 hr after injecting at 1.5*10e-3 (uMol/mouse); format: functional; in short: as §1
# [24] = Selectivity parameter calculated as the mean of 8 melanoma / non target tissue ratio at 1 hr postinjection; format: functional
# In short: (§2)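 Tissue radioactivity was γ-counted as % ID/g. Selectivity (M/NTT) is the mean of the 8 melanoma/nontarget tissue ratios: blood, heart, lung, spleen, liver, kidney, muscle and brain. n = 3.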
# B16 [25] = assay: Binding of radioiodinated compound in B16 cells as a function of specific activity for blood at 6 hr after injecting at 1.5(umol/mouse).; format: functional; in short: as §1
# [26] = Selectivity parameter calculated as the mean of 8 melanoma / non target tissue ratio at 6 hr postinjection; format: functional; in short: as §2
# B16 [27] = assay: Binding of radioiodinated compound in B16 cells as a function of specific activity for blood at 6 hr after injecting at 1.8*10e-6 (uMol/mouse).; format: functional; in short: as §1
# B16 [28] = assay: Binding of radioiodinated compound in B16 cells as a function of specific activity for blood at 1 hr after injecting at 1.8*10e-6 (uMol/mouse).; format: functional; in short: as §1
# Mus musculus [29] = assay: Amount of urinary radioactivity collected within 4 hr after iv injection into C57B1/6 mice was analyzed by RP-HPLC.; format: ADME, organism-based, Urine; details: in vivo
# B16 [30] = assay: Binding of radioiodinated compound in B16 cells as a function of specific activity for melanoma after 1 hr injecting at 1.8*10e-6 (uMol/mouse).; format: functional; in short: as §1
# B16 [31] = assay: Binding of radioiodinated compound in B16 cells as a function of specific activity for blood at 1 hr after injecting at 1.5*10e-3 (uMol/mouse).; format: functional; in short: as §1
# B16 [32] = assay: Binding of radioiodinated compound in B16 cells as a function of specific activity for melanoma at 6 hr after injecting at 1.5(umol/mouse).; format: functional; in short: as §1
# B16 [33] = assay: Binding of radioiodinated compound in B16 cells as a function of specific activity for melanoma at 6 hr after injecting at 1.5*10e-3 (uMol/mouse).; format: functional; in short: as §1
# B16 [34] = assay: Binding of radioiodinated compound in B16 cells as a function of specific activity for melanoma at 6 hr after injecting at 1.8*10e-6 (uMol/mouse).; format: functional; in short: as §1
# Mus musculus [35] = assay: Biodistribution was studied by injecting intravenously into C57B1/6 mice bearing subcutaneously transplanted B16 spleen after 24 hr.; format: ADME, organism-based; details: in vivo, iv
# Mus musculus [36] = assay: Biodistribution was studied by injecting intravenously into C57B1/6 mice bearing subcutaneously transplanted B16 kidney after 24 hr.; format: ADME, organism-based; details: in vivo, iv
# Mus musculus [37] = assay: Biodistribution was studied by injecting intravenously into C57B1/6 mice bearing subcutaneously transplanted B16 muscle after 24 hr.; format: ADME, organism-based, Muscle tissue; details: in vivo, iv
# Mus musculus [38] = assay: Biodistribution was studied by injecting intravenously into C57B1/6 mice bearing subcutaneously transplanted B16 lung after 24 hr.; format: ADME, organism-based; details: in vivo, iv
# Mus musculus [39] = assay: Biodistribution was studied by injecting intravenously into C57B1/6 mice bearing subcutaneously transplanted B16 brain after 24 hr.; format: ADME, organism-based; details: in vivo, iv
# Mus musculus [40] = assay: Biodistribution was studied by injecting intravenously into C57B1/6 mice bearing subcutaneously transplanted B16 liver after 24 hr.; format: ADME, organism-based; details: in vivo, iv
# Mus musculus [41] = assay: Biodistribution was studied by injecting intravenously into C57B1/6 mice bearing subcutaneously transplanted B16 melanoma after 24 hr.; format: ADME, organism-based; details: in vivo, iv
# Mus musculus [42] = assay: Biodistribution was studied by injecting intravenously into C57B1/6 mice bearing subcutaneously transplanted B16 blood after 24 hr; format: ADME, organism-based; details: in vivo, iv
# Mus musculus [43] = assay: Biodistribution was studied by injecting intravenously into C57B1/6 mice bearing subcutaneously transplanted B16 heart after 24 hr.; format: ADME, organism-based; details: in vivo, iv
SMILES,ID/g (Mus musculus [1]) [%],ID/g (Mus musculus [2]) [%],ID/g (Mus musculus [3]) [%],ID/g (Mus musculus [4]) [%],ID/g (Mus musculus [5]) [%],ID/g (Mus musculus [6]) [%],ID/g (Mus musculus [7]) [%],ID/g (Mus musculus [8]) [%],ID/g (Mus musculus [9]) [%],ID/g (Mus musculus [10]) [%],ID/g (Mus musculus [11]) [%],ID/g (Mus musculus [12]) [%],ID/g (Mus musculus [13]) [%],ID/g (Mus musculus [14]) [%],ID/g (Mus musculus [15]) [%],ID/g (Mus musculus [16]) [%],logD [17],ID/g (Mus musculus [18]) [%],ID/g (Mus musculus [19]) [%],ID (Mus musculus [29]) [%],further results
CCN(CC)CCNC(=O)c1cc(OC)ccc1I,0.41,0.17,8.06,0.02,0.31,1.81,0.08,0.33,0.13,2.32,0.23,1.23,1.26,0.9,0.15,1.41,1.16,0.38,0.63,–,–
CCN(CC)CCNC(=O)c1ccc(OC)c(I)c1,0.09,0.17,6.5,0.01,0.05,0.93,0.03,0.04,0.05,4.14,0.29,2.62,0.39,0.2,0.1,0.69,1.13,0.19,0.25,82,ID/g (B16 [20]): 5.41%; ID/g (B16 [21]): 0.78%; ID/g (B16 [22]): 4.86%; ID/g (B16 [23]): 0.24%; Ratio [24]: 24; ID/g (B16 [25]): 0.29%; Ratio [26]: 129; ID/g (B16 [27]): 0.04%; ID/g (B16 [28]): 0.2%; ID/g (B16 [30]): 6.5%; ID/g (B16 [31]): 1.03%; ID/g (B16 [32]): 3.72%; ID/g (B16 [33]): 5.27%; ID/g (B16 [34]): 4.14%
CCN(CC)CCNC(=O)c1cc(I)c(NC(C)=O)cc1OC,3.02,1.97,21.87,0.19,2.09,5.09,0.44,2.56,1.05,23.32,9.86,8.03,6.55,3.3,0.62,5.53,1.78,1.37,2.1,16,ID/g (Mus musculus [35]): 0.17%; ID/g (Mus musculus [36]): 0.4%; ID/g (Mus musculus [37]): 0.03%; ID/g (Mus musculus [38]): 0.25%; ID/g (Mus musculus [39]): 0.02%; ID/g (Mus musculus [40]): 3.72%; ID/g (Mus musculus [41]): 16.06%; ID/g (Mus musculus [42]): 0.21%; ID/g (Mus musculus [43]): 0.09%
CCN(CC)CCNC(=O)c1cc(I)ccc1OC,0.19,0.41,7.73,0.04,0.15,1.71,0.04,0.14,0.09,6.8,0.26,0.88,2.5,0.46,0.5,1.15,1.26,0.19,0.46,71,–
